Results as given in ChEMBL document CHEMBL3351887, “'Click' assembly of glycoclusters and discovery of a trehalose analogue that retards Aβ40 aggregation and inhibits Aβ40-induced neurotoxicity” (Bioorg Med Chem Lett, 2014).

Tests used:
[1] = biological target: Amyloid-beta precursor protein (Homo sapiens) (UniProt P05067); experiment: Inhibition of amyloid beta-40 aggregation (unknown origin) assessed as extension of lag phase of Abeta40 aggregation by ThT fluorescence assay
Outline: (§1)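 Monomer-rich Aβ40 (35 µM, supernatant after NaOH dissolution, sonication and ultracentrifugation) was incubated with 10 nM–100 µM compound in 20 mM phosphate buffer pH 7.4 (I 0.15 M), with 20 µM ThT and 0.007% NaN3, quiescent at 37 °C. Fluorescence (ex 440, em 480 nm) was read every 5 min. Lag time came from an empirical sigmoidal nonlinear-regression fit; mean ± SE of four independent experiments.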

[2] = biological target: Amyloid-beta precursor protein (Homo sapiens) (UniProt P05067); experiment: Inhibition of amyloid beta-40 aggregation (unknown origin) assessed as extension of lag phase of Abeta40 aggregation at 100 uM by ThT fluorescence assay; set-up: scale not given: the % may be the effect or the level left; outline: as §1
[3] = biological target: Amyloid-beta precursor protein (Homo sapiens) (UniProt P05067); experiment: Inhibition of amyloid beta-40 aggregation (unknown origin) assessed as alpha-helix at 36 uM after 72 hrs by CD spectra analysis (reference value: 11 to 15%); set-up: scale not given: the % may be the effect or the level left
Outline: (§2)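 Low-molecular-weight Aβ40 was prepared by dissolving the peptide in dilute aqueous NaOH (pH 10.5–12) and diluting in phosphate buffer (pH 7.4). It was sonicated for 60 s and ultracentrifuged at 80,000 rpm for 90 min at 4 °C, and the supernatant was used. Compound and Aβ40 were incubated quiescently at pH 7.4 and 37 °C at molar ratios 1:5, 1:1 and 5:1. Secondary-structure fractions were read from CD spectra after 72 h.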

[4] = biological target: Amyloid-beta precursor protein (Homo sapiens) (UniProt P05067); experiment: Inhibition of amyloid beta-40 aggregation (unknown origin) assessed as alpha-helix at 180 uM after 72 hrs by CD spectra analysis (reference value: 11 to 15%); set-up: scale not given: the % may be the effect or the level left; outline: as §2
[5] = biological target: Amyloid-beta precursor protein (Homo sapiens) (UniProt P05067); experiment: Inhibition of amyloid beta-40 aggregation (unknown origin) assessed as alpha-helix at 900 uM after 72 hrs by CD spectra analysis (reference value: 11 to 15%); set-up: scale not given: the % may be the effect or the level left; outline: as §2
[6] = biological target: Amyloid-beta precursor protein (Homo sapiens) (UniProt P05067); experiment: Inhibition of amyloid beta-40 aggregation (unknown origin) assessed as beta-sheet at 36 uM after 72 hrs by CD spectra analysis (reference value: 2 to 3%); set-up: scale not given: the % may be the effect or the level left; outline: as §2
[7] = biological target: Amyloid-beta precursor protein (Homo sapiens) (UniProt P05067); experiment: Inhibition of amyloid beta-40 aggregation (unknown origin) assessed as beta-sheet at 180 uM after 72 hrs by CD spectra analysis (reference value: 2 to 3%); set-up: scale not given: the % may be the effect or the level left; outline: as §2
[8] = biological target: Amyloid-beta precursor protein (Homo sapiens) (UniProt P05067); experiment: Inhibition of amyloid beta-40 aggregation (unknown origin) assessed as beta-sheet at 900 uM after 72 hrs by CD spectra analysis (reference value: 2 to 3%); set-up: scale not given: the % may be the effect or the level left; outline: as §2
[9] = biological target: Amyloid-beta precursor protein (Homo sapiens) (UniProt P05067); experiment: Inhibition of amyloid beta-40 aggregation (unknown origin) assessed as beta-turns at 36 uM after 72 hrs by CD spectra analysis (reference value: 0%); set-up: scale not given: the % may be the effect or the level left; outline: as §2
[10] = biological target: Amyloid-beta precursor protein (Homo sapiens) (UniProt P05067); experiment: Inhibition of amyloid beta-40 aggregation (unknown origin) assessed as beta-turns at 180 uM after 72 hrs by CD spectra analysis (reference value: 0%); set-up: scale not given: the % may be the effect or the level left; outline: as §2
[11] = biological target: Amyloid-beta precursor protein (Homo sapiens) (UniProt P05067); experiment: Inhibition of amyloid beta-40 aggregation (unknown origin) assessed as beta-turns at 900 uM after 72 hrs by CD spectra analysis (reference value: 0%); set-up: scale not given: the % may be the effect or the level left; outline: as §2
[12] = biological target: Amyloid-beta precursor protein (Homo sapiens) (UniProt P05067); experiment: Inhibition of amyloid beta-40 aggregation (unknown origin) assessed as unordered at 36 uM after 72 hrs by CD spectra analysis (reference value: 82 to 85%); set-up: scale not given: the % may be the effect or the level left; outline: as §2
[13] = biological target: Amyloid-beta precursor protein (Homo sapiens) (UniProt P05067); experiment: Inhibition of amyloid beta-40 aggregation (unknown origin) assessed as unordered at 180 uM after 72 hrs by CD spectra analysis (reference value: 82 to 85%); set-up: scale not given: the % may be the effect or the level left; outline: as §2
[14] = biological target: Amyloid-beta precursor protein (Homo sapiens) (UniProt P05067); experiment: Inhibition of amyloid beta-40 aggregation (unknown origin) assessed as unordered at 900 uM after 72 hrs by CD spectra analysis (reference value: 82 to 85%); set-up: scale not given: the % may be the effect or the level left; outline: as §2
[15] = Neuroprotective activity in C57BL/6 mouse primary cortical neurons assessed as reduction in amyloid beta-40-induced cell death at 240 uM pre-incubated with amyloid beta-40 for 6 hrs and measured after 48 hrs by trypan blue dye exclusion assay; format: functional, Cerebral cortex neuron; set-up: scale not given: the % may be the effect or the level left
[16] = Neuroprotective activity in C57BL/6 mouse primary cortical neurons assessed as reduction in amyloid beta-40-induced cell death at 600 uM pre-incubated with amyloid beta-40 for 6 hrs and measured after 48 hrs by trypan blue dye exclusion assay; format: functional, Cerebral cortex neuron; set-up: scale not given: the % may be the effect or the level left
[17] = biological target: Amyloid-beta precursor protein (Homo sapiens) (UniProt P05067); experiment: Inhibition of amyloid beta-40 aggregation (unknown origin) assessed as fibril width at 1800 uM for 7 days at pH 7.4 by transmission electron microscopy (reference value: 12.3 +/- 1.2 nanometer)
[18] = Toxicity in C57BL/6 mouse primary cortical neurons assessed as reduction in cell viability at 240 to 600 uM after 48 hrs by trypan blue dye exclusion assay; format: cell-based; conditions: cerebral cortex neuron

Amyloid-beta precursor protein (Homo sapiens), sequence (P05067 whole entry): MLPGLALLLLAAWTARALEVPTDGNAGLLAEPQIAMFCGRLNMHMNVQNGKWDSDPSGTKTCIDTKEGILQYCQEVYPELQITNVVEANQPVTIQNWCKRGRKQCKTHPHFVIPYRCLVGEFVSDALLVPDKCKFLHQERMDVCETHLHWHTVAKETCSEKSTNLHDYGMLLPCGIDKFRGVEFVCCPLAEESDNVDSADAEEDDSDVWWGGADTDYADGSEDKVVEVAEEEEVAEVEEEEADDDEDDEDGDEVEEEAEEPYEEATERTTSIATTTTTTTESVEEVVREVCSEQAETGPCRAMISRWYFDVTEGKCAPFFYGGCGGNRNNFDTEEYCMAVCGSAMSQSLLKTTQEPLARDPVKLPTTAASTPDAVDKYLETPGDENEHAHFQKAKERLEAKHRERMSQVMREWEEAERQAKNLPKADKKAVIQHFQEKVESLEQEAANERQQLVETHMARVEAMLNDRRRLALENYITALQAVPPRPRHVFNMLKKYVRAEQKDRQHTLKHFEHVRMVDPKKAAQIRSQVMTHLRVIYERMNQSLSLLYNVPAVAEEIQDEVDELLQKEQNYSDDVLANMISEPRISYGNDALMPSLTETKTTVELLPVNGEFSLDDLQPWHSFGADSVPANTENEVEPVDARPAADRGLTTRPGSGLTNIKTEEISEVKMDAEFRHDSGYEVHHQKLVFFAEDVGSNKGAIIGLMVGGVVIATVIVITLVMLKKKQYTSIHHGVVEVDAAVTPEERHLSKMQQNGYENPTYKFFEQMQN

Row | SMILES | inhibition [1] | Activity [2] [%] | Activity [3] [%] | Activity [4] [%] | Activity [5] [%] | Activity [6] [%] | Activity [7] [%] | Activity [8] [%] | Activity [9] [%] | Activity [10] [%] | Activity [11] [%] | Activity [12] [%] | Activity [13] [%] | Activity [14] [%] | Activity [15] [%] | Activity [16] [%] | Activity [17] [nm] | Activity [18]
1 | OC[C@H]1O[C@@H](O[C@H]2[C@H](O)[C@@H](O)[C@H](n3cc(COCC(COCc4cn([C@@H]5O[C@H](CO)[C@@H](O[C@@H]6O[C@H](CO)[C@H](O)[C@H](O)[C@H]6O)[C@H](O)[C@H]5O)nn4)(COCc4cn([C@@H]5O[C@H](CO)[C@@H](O[C@@H]6O[C@H](CO)[C@H](O)[C@H](O)[C@H]6O)[C@H](O)[C@H]5O)nn4)COCC(COCc4cn([C@@H]5O[C@H](CO)[C@@H](O[C@@H]6O[C@H](CO)[C@H](O)[C@H](O)[C@H]6O)[C@H](O)[C@H]5O)nn4)(COCc4cn([C@@H]5O[C@H](CO)[C@@H](O[C@@H]6O[C@H](CO)[C@H](O)[C@H](O)[C@H]6O)[C@H](O)[C@H]5O)nn4)COCc4cn([C@@H]5O[C@H](CO)[C@@H](O[C@@H]6O[C@H](CO)[C@H](O)[C@H](O)[C@H]6O)[C@H](O)[C@H]5O)nn4)nn3)O[C@@H]2CO)[C@H](O)[C@@H](O)[C@H]1O | Dose-dependent effect | 28 |  |  |  |  |  |  |  |  |  |  |  |  |  |  |  | 
2 | OC[C@H]1O[C@H](O[C@H]2O[C@H](CO)[C@@H](O)[C@H](O)[C@H]2O)[C@H](O)[C@@H](O)[C@@H]1O [TREHALOSE] |  |  | 19 | 26 | 18 | 36 | 36 | 36 | 30 | 33 | 29 | 15 | 5 | 17 | 39 | 55 | 11.8 | Non-toxic
3 | OC[C@H]1O[C@@H](n2cc(COCC(COCc3cn([C@@H]4O[C@H](CO)[C@H](O)[C@H](O)[C@H]4O)nn3)(COCc3cn([C@@H]4O[C@H](CO)[C@H](O)[C@H](O)[C@H]4O)nn3)COCC(COCc3cn([C@@H]4O[C@H](CO)[C@H](O)[C@H](O)[C@H]4O)nn3)(COCc3cn([C@@H]4O[C@H](CO)[C@H](O)[C@H](O)[C@H]4O)nn3)COCc3cn([C@@H]4O[C@H](CO)[C@H](O)[C@H](O)[C@H]4O)nn3)nn2)[C@H](O)[C@@H](O)[C@H]1O | Dose-dependent effect | 28 |  |  |  |  |  |  |  |  |  |  |  |  |  |  |  | 
